Data from ChEMBL document CHEMBL2311305, “Antiproliferative potency of novel benzofuran-2-carboxamides on tumour cell lines: cell death mechanisms and determination of crystal structure” (Eur J Med Chem, 2013).
Active and inactive are the calls of the source. The calls are words filed in the database; no cut-off is given here.

How the values were obtained:
SK-BR-3 [1] = experiment: Induction of apoptosis in human SKBR3 cells assessed as caspase9 activation at 5 uM after 24 to 48 hrs by caspase protease assay; type: functional, cell-based
Outline: (§1)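 Compound at 5 µM on SK-BR-3 and 10 µM on SW620. Cells harvested after 24 and 48 h, washed in PBS, lysed 10 min on ice, centrifuged. Lysate diluted to 3 mg/mL protein and mixed with DTT-containing reaction buffer and caspase-3, -8 or -9 substrate. Incubated 90 min at 37 °C in the dark. Absorbance read at 405 nm, duplicates, compared with untreated control.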

SK-BR-3 [2] = experiment: Induction of apoptosis in human SKBR3 cells assessed as caspase8 activation at 5 uM after 24 to 48 hrs by caspase protease assay; type: functional, cell-based; outline: as §1
SK-BR-3 [3] = experiment: Induction of apoptosis in human SKBR3 cells assessed as caspase3 activation at 5 uM after 24 to 48 hrs by caspase protease assay; type: functional, cell-based; outline: as §1
SK-BR-3 [4] = experiment: Induction of cell cycle arrest in human SKBR3 cells assessed as G2/M phase cells at 10 uM after 48 hrs by PI-staining based flow cytometric analysis (reference value: 11.6 +/- 0.3%); type: functional
SK-BR-3 [5] = experiment: Induction of cell cycle arrest in human SKBR3 cells assessed as G2/M phase cells at 5 uM after 48 hrs by PI-staining based flow cytometric analysis (reference value: 11.6 +/- 0.3%); type: functional
SK-BR-3 [6] = experiment: Induction of cell cycle arrest in human SKBR3 cells assessed as S phase cells at 10 uM after 48 hrs by PI-staining based flow cytometric analysis (reference value: 35.2 +/- 1.8%); type: functional
SK-BR-3 [7] = experiment: Induction of cell cycle arrest in human SKBR3 cells assessed as S phase cells at 5 uM after 48 hrs by PI-staining based flow cytometric analysis (reference value: 35.2 +/- 1.8%); type: functional
SK-BR-3 [8] = experiment: Induction of cell cycle arrest in human SKBR3 cells assessed as G1 phase cells at 10 uM after 48 hrs by PI-staining based flow cytometric analysis (reference value: 53.3 +/- 1.5%); type: functional
SK-BR-3 [9] = experiment: Induction of cell cycle arrest in human SKBR3 cells assessed as G1 phase cells at 5 uM after 48 hrs by PI-staining based flow cytometric analysis (reference value: 53.3 +/- 1.5%); type: functional
SK-BR-3 [10] = experiment: Induction of cell cycle arrest in human SKBR3 cells assessed as subG1 phase cells at 10 uM after 48 hrs by PI-staining based flow cytometric analysis (reference value: 27.5 +/- 0.2%); type: functional
SK-BR-3 [11] = experiment: Induction of cell cycle arrest in human SKBR3 cells assessed as subG1 phase cells at 5 uM after 48 hrs by PI-staining based flow cytometric analysis (reference value: 27.5 +/- 0.2%); type: functional
SK-BR-3 [12] = experiment: Induction of cell cycle arrest in human SKBR3 cells assessed as G2/M phase cells at 5 uM after 24 hrs by PI-staining based flow cytometric analysis (reference value: 33.7 +/- 0.3%); type: functional
SK-BR-3 [13] = experiment: Induction of cell cycle arrest in human SKBR3 cells assessed as G2/M phase cells at 10 uM after 24 hrs by PI-staining based flow cytometric analysis (reference value: 33.7 +/- 0.3%); type: functional
SK-BR-3 [14] = experiment: Induction of cell cycle arrest in human SKBR3 cells assessed as S phase cells at 10 uM after 24 hrs by PI-staining based flow cytometric analysis (reference value: 26.2 +/- 2.3%); type: functional
SK-BR-3 [15] = experiment: Induction of cell cycle arrest in human SKBR3 cells assessed as S phase cells at 5 uM after 24 hrs by PI-staining based flow cytometric analysis (reference value: 26.2 +/- 2.3%); type: functional
SK-BR-3 [16] = experiment: Induction of cell cycle arrest in human SKBR3 cells assessed as G1 phase cells at 10 uM after 24 hrs by PI-staining based flow cytometric analysis (reference value: 40.1 +/- 0.7%); type: functional
SK-BR-3 [17] = experiment: Induction of cell cycle arrest in human SKBR3 cells assessed as G1 phase cells at 5 uM after 24 hrs by PI-staining based flow cytometric analysis (reference value: 40.1 +/- 0.7%); type: functional
SK-BR-3 [18] = experiment: Induction of cell cycle arrest in human SKBR3 cells assessed as subG1 phase cells at 10 uM after 24 hrs by PI-staining based flow cytometric analysis (reference value: 25.1 +/- 0.4%); type: functional
HeLa = experiment: Cytotoxicity against human HeLa cells after 72 hrs by MTT assay; type: functional, cell-based; details: Homo sapiens, HeLa, 72 h
Outline: (§2)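 Cells seeded at 3000-6000 per well on day 0, according to cell line doubling time. Compound added in five 10-fold dilutions, 72-h incubation, then MTT colorimetric read-out. Absorbances converted to percentage growth by NCI formulae. IC50 obtained by linear regression between the concentrations bracketing PG 50; ">100" assigned when no concentration reaches it. Quadruplicate points, three independent experiments.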

SK-BR-3 [19] = experiment: Induction of cell cycle arrest in human SKBR3 cells assessed as subG1 phase cells at 5 uM after 24 hrs by PI-staining based flow cytometric analysis (reference value: 25.1 +/- 0.4%); type: functional
MIA PaCa-2 = experiment: Cytotoxicity against human MIAPaCa2 cells after 72 hrs by MTT assay; type: functional, cell-based; details: Homo sapiens, MIA PaCa-2, 72 h; outline: as §2
WI-38 = experiment: Cytotoxicity against human WI38 cells after 72 hrs by MTT assay; type: cell-based; details: Homo sapiens, WI-38, 72 h; outline: as §2
SW-620 = experiment: Cytotoxicity against human SW620 cells after 72 hrs by MTT assay; type: functional, cell-based; details: Homo sapiens, SW-620, 72 h; outline: as §2
MCF7 = experiment: Cytotoxicity against human MCF7 cells after 72 hrs by MTT assay; type: functional, cell-based; details: Homo sapiens, MCF7, 72 h; outline: as §2
SK-BR-3 [20] = experiment: Cytotoxicity against human SKBR3 cells after 72 hrs by MTT assay; type: functional, cell-based; details: SK-BR-3, 72 h; outline: as §2

Question: With `Cl.O=C(Nc1nc2ccc(C3=NCCN3)cc2[nH]1)c1cc2ccccc2o1` as the compound, how does the Activity (SK-BR-3 [1]) read?
Answer: Active

Question: And the Activity (SK-BR-3 [2])?
Answer: Active

Question: What about the Activity (SK-BR-3 [3]) of the same compound?
Answer: Active

Question: What about the Activity (SK-BR-3 [4]) of the same compound?
Answer: 15.9%

Question: What about the Activity (SK-BR-3 [5]) of the same compound?
Answer: 9.7%

Question: And the Activity (SK-BR-3 [6])?
Answer: 31.3%

Question: What about the Activity (SK-BR-3 [7]) of the same compound?
Answer: 68.5%

Question: And the Activity (SK-BR-3 [8])?
Answer: 52.8%

Question: And the Activity (SK-BR-3 [9])?
Answer: 21.8%

Question: What about the Activity (SK-BR-3 [10]) of the same compound?
Answer: 36.3%

Question: What about the Activity (SK-BR-3 [11]) of the same compound?
Answer: 38.1%

Question: What about the Activity (SK-BR-3 [12]) of the same compound?
Answer: 10%

Question: And the Activity (SK-BR-3 [13])?
Answer: 6.4%

Question: And the Activity (SK-BR-3 [14])?
Answer: 23.6%

Question: And the Activity (SK-BR-3 [15])?
Answer: 31.5%

Question: What about the Activity (SK-BR-3 [16]) of the same compound?
Answer: 70%

Question: And the Activity (SK-BR-3 [17])?
Answer: 58.5%

Question: And the Activity (SK-BR-3 [18])?
Answer: 31.5%

Question: What about the IC50 (HeLa) of the same compound?
Answer: 68.5 µM

Question: What about the Activity (SK-BR-3 [19]) of the same compound?
Answer: 33.1%

Question: And the IC50 (MIA PaCa-2)?
Answer: 91.2 µM

Question: What about the IC50 (WI-38) of the same compound?
Answer: > 100 µM

Question: And the IC50 (SW-620)?
Answer: 74.9 µM

Question: And the IC50 (MCF7)?
Answer: 7 µM

Question: And the IC50 (SK-BR-3 [20])?
Answer: 3.83 µM
